Measured values gathered from unrelated publications.
Protocols differ between the studies behind these lines.
CYP1A2: Cytochrome P450 1A2 (CYP1A2, Homo sapiens, UniProt P05177)

| SMILES | target or system | test | test system | conditions | endpoint | value |
| --- | --- | --- | --- | --- | --- | --- |
| COC(=O)N[C@H](C(=O)N1CCC[C@H]1c1nc(-c2ccc3c(c2)O[C@@H](c2ccccc2)n2c-3cc3cc(-c4c[nH]c([C@@H]5CCCN5C(=O)[C@@H](NC(=O)OC)C(C)C)n4)ccc32)c[nH]1)C(C)C | BHK-21 | cell growth or viability, CCK-8 | – | 48 h | CC50 | > 600 µM |
| NS(=O)(=O)c1ccc(-c2ccc(Nc3ccc(F)c(Cl)c3)cc2)cc1 | BHK-21 | cell growth or viability, MTT | – | 100 µM | viability | 75% |
| CC(=O)O[C@H]1[C@H](O[C@H]2CC[C@]34C[C@]35CC[C@]3(C)[C@@H]([C@@]6(C)CC[C@@H](C(C)(C)O)O6)[C@@H](O)C[C@@]3(C)[C@@H]5C[C@H](O[C@@H]3O[C@H](CO)[C@@H](O)[C@H](O)[C@H]3O)[C@H]4C2(C)C)OC[C@@H](O)[C@@H]1O | CYP1A2 | enzyme activity, inhibitor | human, liver microsomes | – | IC50 | > 200 µM |
| O=C1C(=O)c2cccnc2-c2ncccc21.O=C1C(=O)c2cccnc2-c2ncccc21.O=C1C(=O)c2cccnc2-c2ncccc21.[Cu+2].[O-][Cl+3]([O-])([O-])[O-].[O-][Cl+3]([O-])([O-])[O-] | Vero | cell growth or viability, MTT | – | 72 h | CC50 | > 200 µM |
| COc1ccc2c(c1)CN(C(=O)CCN1CCC(Cc3ccccc3)CC1)CC[S@@+]2[O-] | – | – | male human, plasma | intravenous, 0.15 mg/kg, healthy volunteers | Vd | 86.7 L |
| N#Cc1cccc(-c2ccc3ncc(-c4cc(F)cc(F)c4)c(N4CCC(N)CC4)c3c2)c1O | – | – | human, plasma | oral, 20 mg, single dose | Vd/F | 300 L |
| CCCSc1ccc2nc(NC(=O)OC)[nH]c2c1 | Vero | cell growth or viability, MTT | – | 72 h | CC50 | > 200 µM |
| CC(=O)O[C@@H]1[C@@H](O)[C@H](O[C@H]2CC[C@]34C[C@]35CC[C@]3(C)[C@@H]([C@@]6(C)CC[C@@H](C(C)(C)O)O6)[C@@H](O)C[C@@]3(C)[C@@H]5C[C@H](O[C@@H]3O[C@H](CO)[C@@H](O)[C@H](O)[C@H]3O)[C@H]4C2(C)C)OC[C@H]1O | CYP1A2 | enzyme activity, inhibitor | human, liver microsomes | – | IC50 | > 200 µM |
| NS(=O)(=O)c1ccc(-c2ccc(Nc3ccncc3)cc2)cc1 | BHK-21 | cell growth or viability, MTT | – | 100 µM | viability | 76% |
| C#CCC(Cc1cnc2nc(N)nc(N)c2n1)c1ccc(C(=O)N[C@@H](CCC(=O)O)C(=O)O)cc1 (stereo partly shown) | BHK-21 | cell growth or viability, CCK-8 | – | 48 h | CC50 | 104 µM |
| C[C@@H](Oc1ccc(S(C)(=O)=O)cc1C(=O)N1C[C@@H]2C[C@]2(c2cc(C(F)(F)F)on2)C1)C(F)(F)F | – | – | human, plasma | oral, 10 mg, single dose, fasted | Vd/F | 273 L |
| OC[C@H]1O[C@@H](c2cc(Cc3ccc(C4CC4)cc3)c(Cl)c3c2CCO3)[C@H](O)[C@@H](O)[C@@H]1O | – | – | human, plasma | oral, 0.3 mg, single dose, fasted | Vd/F | 167 L |
| CC[C@H](C)[C@@H]([C@@H](CC(=O)N1CCC[C@H]1[C@H](OC)[C@@H](C)C(=O)N[C@@H](Cc1ccccc1)C(=O)NCCCO)OC)N(C)C(=O)[C@@H](NC(=O)[C@H](C(C)C)N(C)C)C(C)C | Cytochrome P450 3A4 (CYP3A4, Homo sapiens, UniProt P08684) | enzyme activity, inhibitor | human, liver microsomes | – | IC50 | 43.6 µM |
